EBI2 antag = EBI2 receptor antagonists, beta-arrestin recruitment, primary screen, cell-based, luminescence, 7a,25-OHC stimulation, uHTS; 7a,25-OHC stimulated; inhibition, % at 5 µM; hit rate 0.81% among 360,000; in the data active = inhibition above about 38%;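 note: enzyme fragment complementation signal reports receptor beta-arrestin coupling in cells; 0% = agonist plus DMSO wells and 100% = wells without agonist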
Target sequence (P32249 whole entry, looked up, the tested form may be a part): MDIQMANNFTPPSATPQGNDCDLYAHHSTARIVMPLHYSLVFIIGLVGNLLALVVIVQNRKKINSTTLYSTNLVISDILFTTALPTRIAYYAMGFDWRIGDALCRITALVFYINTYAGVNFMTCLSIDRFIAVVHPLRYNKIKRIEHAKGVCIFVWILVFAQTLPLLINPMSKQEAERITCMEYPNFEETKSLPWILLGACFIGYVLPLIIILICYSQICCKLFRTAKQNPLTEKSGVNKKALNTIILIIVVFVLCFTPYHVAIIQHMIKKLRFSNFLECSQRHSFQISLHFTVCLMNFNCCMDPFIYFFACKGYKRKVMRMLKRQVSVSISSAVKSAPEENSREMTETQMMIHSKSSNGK
GRIN3A LBD mod = binders of NR3A ligand-binding domain, primary screen, biophysical, differential scanning fluorimetry, uHTS; Glutamate receptor ionotropic, NMDA 3A (GRIN3A) ligand-binding domain; NR3A LBD differential scanning fluorimetry, Tm shift; 0% = protein alone, 100% = glycine-bound protein; Tm shift relative to glycine control, % at 25 µM; hit rate 2.5% among 340,000;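 active = melting temperature shift of at least 10% of the positive control shift, at one fixed dose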
SENP1 inh = human SENP1 catalytic domain inhibitors, primary screen, biochemical, FRET, uHTS. Sentrin-specific protease 1 (Homo sapiens), Q9P0U3. recombinant SENP1 catalytic domain, CyPet-SUMO1-YPet FRET cleavage. inhibition, % at 10 µM. hit rate 0.21% among 360,000;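 active = inhibition at least 30% at 10 µM, raw YFP signal under a set limit, fluorescence ratio 0.5 to 1.5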;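 note: 0% = enzyme with DMSO and 100% = no enzyme wells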
Target sequence (Q9P0U3 419-644 limits assumed): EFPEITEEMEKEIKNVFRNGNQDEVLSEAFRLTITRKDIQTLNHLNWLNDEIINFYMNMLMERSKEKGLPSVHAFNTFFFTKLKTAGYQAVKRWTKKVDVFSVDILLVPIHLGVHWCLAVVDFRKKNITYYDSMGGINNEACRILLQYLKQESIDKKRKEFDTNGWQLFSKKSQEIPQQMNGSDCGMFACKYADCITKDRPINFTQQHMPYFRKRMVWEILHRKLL
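Controls: no-enzyme wells low, DMSO-plus-enzyme wells high control. Test system: human recombinant His6-tagged SENP1 catalytic domain enzyme. Reagent: SFCypet-SUMO1-SFYpet FRET protein substrate, 25 nM final. Doses: one dose per compound, 10 µM, 0.5% DMSO. Detection: FRET, CFP and YFP emission. Timing: 50 min reaction at room temperature.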
MPTP inh = mitochondrial permeability transition pore inhibitors, primary screen, biochemical, isolated mouse mitochondria, absorbance. inhibition, % at 10 µM. AID 602449, 2012. hit rate 1.4% among 360,000. Ca2+ swelling absorbance, 30 min;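 active = inhibition of 50% or more, scaled per plate between neutral and stimulator controls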;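 note: 0% = DMSO wells given calcium and 100% = 1 mM EGTA wells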
* marks the source's active call; other numbers are inactive results; . = no result given. Rows were chosen to be rich in hits. Some 4.4% of all compounds tested hit in one or more screens of this group.

SMILES	EBI2 antag	GRIN3A LBD mod	SENP1 inh	MPTP inh
Cc1ccc(S(=O)(=O)N(C)C)cc1NC(=O)COC(=O)C1CCCC1	-8.7	20.8*	2.6	-1.3
CN(Cc1ccco1)C(=O)CC[C@H]1O[C@@H](n2ccc(=O)[nH]c2=O)[C@H](O)[C@@H]1O	-12.8	.	-0.3	-1.4
COc1cc(/C=C(\C#N)c2nc3ccccc3s2)cc([N+](=O)[O-])c1O	14.9	-2.2	17.3	36.2
COc1ccc(-c2c(-c3cc(OC)cc(OC)c3)sc3ccc(OC)cc23)cc1	17.0	12.9*	-0.1	5.1
CN1CCN(S(=O)(=O)c2ccc3c(c2)OCCO3)CC1	-3.3	-3.5	4.3	-5.6
CCc1nn(CC(=O)NCc2ccccc2Cl)c(=O)c2cccn12	-2.9	-0.7	1.0	-2.5
CCOC(=O)c1ccc(NC(=O)c2nc[nH]c2C(=O)N(C)Cc2ccccc2)cc1	-5.4	-20.2	3.6	0.3
O=C(N/N=C/c1ccccc1)c1ccc(NC(=O)c2ccc(F)cc2)cc1	4.6	32.9*	-1.0	0.8
CCOc1cc(S(=O)(=O)Nc2ccc(Cl)cn2)ccc1F	-4.6	10.8*	2.3	0.5
CNc1ccc(/C=C/C(=O)c2ccc(C)cc2)cc1[N+](=O)[O-]	16.7	20.6*	6.8	-1.2
COc1ccc(COC(=O)N/N=C/c2cccs2)cc1	-9.1	31.9*	0.3	0.4
O=C(COc1ccccc1Cl)Nc1ccc(N2CCN(C(=O)c3ccccc3)CC2)cc1	1.5	0.3	-0.2	2.2
COc1ccc(/C=N/NC(=O)CCCOc2ccc(Cl)cc2Cl)cc1	7.4	16.1*	1.9	3.4
O=C(N/N=C/c1cccc(Oc2ccccc2)c1)c1ccc(O)cc1O	6.2	31.1*	0.1	-0.9
COCc1c(C(=O)N2CCc3ccccc32)oc2ccccc12	1.7	0.8	-2.5	-1.2
O=[N+]([O-])c1ccc(/C=C/C2=NN(c3ccccc3)C(c3ccco3)C2)o1 (stereo unspecified)	15.4	198.8*	-32.5	6.8
CCOc1ccc(CN2CCNC(=O)C2CC(=O)NCCN2CCOC2=O)cc1 (stereo unspecified)	-12.5	15.8*	-2.9	-0.2
O=C(OCc1csc(Nc2ccccc2)n1)c1ccc(Cl)cc1	2.5	10.7*	-1.5	-0.5
Cn1c(NCC(O)c2ccccc2)nc2c1c(=O)n(Cc1ccc(Cl)c(Cl)c1)c(=O)n2C (stereo unspecified)	18.9	12.2*	-0.6	4.2
Clc1ccc(N=c2ssnc2Cl)nc1	85.0*	1.6	31.8*	-0.5
COc1ccc(NC(=O)COC(=O)CCCOc2ccc(Cl)cc2Cl)cc1Cl	0.1	30.9*	4.0	2.7
Cc1cc(C)nc(NS(=O)(=O)c2ccc(NC(=O)CN3C(=O)S/C(=C\c4ccccc4)C3=O)cc2)n1	-5.5	11.3*	-0.1	0.2
CC(=O)Nc1ccc(CN2CCN(c3cccc(C(F)(F)F)c3)CC2)cc1	5.2	19.9*	1.3	-0.2
OCC1(Cc2cccc(C(F)(F)F)c2)CCN(Cc2cc(F)cc(F)c2)CC1	2.8	-4.6	1.1	2.0
COc1cc(C=NNC(=O)Cn2nc(C)cc2C)ccc1OC(=O)C1CC1	13.6	0.5	0.4	-0.6
SMILES	EBI2 antag	GRIN3A LBD mod	SENP1 inh	MPTP inh
O=C(N/N=C/c1ccc2c(c1)OCO2)c1ccc(NC(=O)c2ccc(F)cc2)cc1	4.2	18.9*	-2.0	0.8
Nc1[nH]n(-c2ccccc2)c(=O)c1N=Nc1ccccc1[N+](=O)[O-]	-7.1	21.0*	-1.1	-0.7
O=C(Nc1ccccc1F)c1ccc(OCc2ccccc2)cc1	16.9	17.3*	1.1	1.5
CCNC(=O)C1(C)CCN(C(=O)c2cccc(C(F)(F)F)c2)C1 (stereo unspecified)	-4.4	.	2.0	0.4
Cc1c[n+](CC(=O)c2ccccc2)c(C)cn1	-6.7	-1.2	9.0	-0.8
CCOC(=O)c1[nH]c(C)c(CN(CCc2ccccc2)S(C)(=O)=O)c1C	-2.7	1.6	3.0	-2.4
C(=C\c1ccco1)/C1=NN(c2ccccc2)C(c2ccco2)C1 (stereo unspecified)	15.6	-3.1	-21.4	6.1
O=C(COC(=O)c1ccc(Sc2ccccc2)c([N+](=O)[O-])c1)NC1CCS(=O)(=O)C1 (stereo unspecified)	1.4	7.8	0.9	0.8
COc1ccc(N(C(=O)c2ccco2)C(C(=O)NC2CCCC2)c2ccc(N(C)C)cc2)cc1 (stereo unspecified)	10.7	10.3*	-0.1	-1.3
O=C(Nc1ccccc1)Nc1nnc(Cc2ccccc2F)s1	2.8	-4.5	2.0	4.0
O=C1CC(SC(=Nc2ccccc2)Nc2ccccc2)C(=O)N1c1cccc(Cl)c1 (stereo unspecified)	0.8	10.1*	-0.9	-1.9
FC(F)Sc1ccc(NC(=S)NC2CCC(NC(=S)Nc3ccc(SC(F)F)cc3)CC2)cc1 (stereo unspecified)	13.3	17.0*	-1.2	3.6
C/C(=N\Nc1cc(C)nc(-c2ccccc2O)n1)c1ccccc1	7.4	13.9*	1.0	1.2
CCCCCc1ccc(-c2cn(CCc3c[nH]c4ccccc34)nn2)cc1	8.0	18.8*	0.5	3.0
O=C(COc1ccc(S(=O)(=O)N2CCCC2)cc1)N1CCCC1	-1.6	-1.8	-1.2	-0.2
O=C(Nc1nc2ccc(SC(F)F)cc2s1)c1ccc(NS(=O)(=O)c2ccc(F)c(F)c2)cc1	-3.2	47.1*	-10.9	19.3
CCOc1cccc(N(C(=O)CNC(=O)c2ccco2)C(C(=O)NCC2CCCO2)c2ccccc2)c1 (stereo unspecified)	-1.3	1.1	2.1	0.3
O=C(O)c1ccccc1C(=O)Nc1ccc(Nc2ccc([N+](=O)[O-])cc2[N+](=O)[O-])cc1	7.8	10.0*	3.5	1.1
CCOc1cc(/C=C2/NC(=O)N(Cc3ccccc3F)C2=O)ccc1O	10.9	30.2*	-28.3	3.8
COc1ccc(NC(=O)CSc2nc3ccc(OC)cc3[nH]2)cc1	0.1	-5.7	1.9	2.3
Cc1ccsc1C(=O)Nc1ccc(OCc2ccccc2)cc1	3.5	18.3*	-1.2	-3.4
CN(C)c1ccc(/C=N/NC(=O)c2cc(-c3ccc4c(c3)OCO4)n[nH]2)cc1	-6.8	12.4*	-63.5	5.3
Cc1cc(NCCCN)nc(-c2ccccc2O)n1	-5.6	-0.6	-3.3	2.8
O=C(COC(=O)c1ccc(NS(=O)(=O)c2cccs2)cc1O)NCc1ccccc1	0.1	-4.0	6.3	1.2
COc1ccc(-c2nc(CN(Cc3cnn(C)c3)C(C)C)c(C)o2)c(OC)c1	-0.8	-0.8	-4.7	-1.3
COc1cccc(C(=O)Nc2ccc(NC(=O)C(C)(C)C)cn2)c1	3.4	17.2*	-0.5	-3.2
CC(C)CC(=O)Nc1ccc(F)c(Cl)c1	0.5	-1.0	-0.9	13.3
O=C(c1ccc(C#CC2(O)CCCCC2)cc1)N1CCN(C(c2ccccc2)c2ccccc2)CC1	38.5	12.2*	1.2	-3.2
